Source: ChEMBL document CHEMBL1125075, “Synthesis of a new class of 2,3-dihydro-2-oxo-1H-benzimidazole-1-carboxylic acid derivatives as highly potent 5-HT3 receptor antagonists” (J Med Chem, 1990)

Columns and labels:
[1] = biological target: T1, Serotonin 3 (5-HT3) receptor (Rattus norvegicus, UniProt P35563+Q9JJ16); assay: Concentration that inhibits the binding of radioligand, [3H]-ICS 205930, to 5-hydroxytryptamine 3 receptor from rat cortex
T1 sequence (P35563 whole entry): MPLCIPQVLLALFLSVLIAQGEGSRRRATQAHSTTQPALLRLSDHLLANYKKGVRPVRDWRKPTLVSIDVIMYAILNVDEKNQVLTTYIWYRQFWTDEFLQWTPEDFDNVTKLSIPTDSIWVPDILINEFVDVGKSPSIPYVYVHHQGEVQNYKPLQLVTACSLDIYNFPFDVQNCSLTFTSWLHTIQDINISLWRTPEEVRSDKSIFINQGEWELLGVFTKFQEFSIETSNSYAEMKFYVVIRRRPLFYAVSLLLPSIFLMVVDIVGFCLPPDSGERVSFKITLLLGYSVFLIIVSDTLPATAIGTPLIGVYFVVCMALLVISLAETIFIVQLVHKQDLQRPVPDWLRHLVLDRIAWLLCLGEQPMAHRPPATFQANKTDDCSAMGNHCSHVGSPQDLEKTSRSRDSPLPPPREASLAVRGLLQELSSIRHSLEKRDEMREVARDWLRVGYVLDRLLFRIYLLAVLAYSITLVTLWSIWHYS
T1 sequence (Q9JJ16 whole entry): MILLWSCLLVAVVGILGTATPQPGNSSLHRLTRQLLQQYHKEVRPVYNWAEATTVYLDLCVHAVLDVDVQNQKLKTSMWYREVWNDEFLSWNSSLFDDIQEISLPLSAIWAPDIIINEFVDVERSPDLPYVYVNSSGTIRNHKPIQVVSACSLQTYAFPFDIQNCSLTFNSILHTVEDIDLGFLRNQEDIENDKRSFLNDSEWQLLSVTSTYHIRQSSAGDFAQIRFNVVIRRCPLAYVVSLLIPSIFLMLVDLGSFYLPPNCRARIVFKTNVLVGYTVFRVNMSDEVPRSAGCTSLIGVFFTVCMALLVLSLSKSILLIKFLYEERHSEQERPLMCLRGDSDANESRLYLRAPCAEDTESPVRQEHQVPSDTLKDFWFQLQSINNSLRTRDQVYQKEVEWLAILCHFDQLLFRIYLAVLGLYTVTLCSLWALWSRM
Outline: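 Rat cerebral cortex P2 fraction homogenised in 50 mM Tris·HCl pH 7.4 with 0.1% ascorbate, 4 mM CaCl2 and 10 μM pargyline, about 500 μg/mL protein. Incubated with 0.5–2.0 nM [3H]ICS 205930 (82.7 Ci/mmol) and a range of test concentrations, 30 °C for 30 min. Nonspecific binding with 10 μM reference antagonist; GF/B filtration; triplicate; Ki by computer fit.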

[2] = system: Rattus norvegicus; assay: Effective dose that causes 50% reduction of serotonin effect in rats intravenously; type: functional
Outline: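 Rat 5-HT-induced von Bezold-Jarisch reflex. ED50 is the antagonist dose giving 50% reduction of the serotonin effect, calculated by linear regression. Means with 95% confidence limits.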

[3] = Rattus norvegicus, iv, read-out: ED50

| SMILES | Ki [1] [nM] | ED50 [2, 3] [µmol/kg] | ED50 [2] [nM/kg] |
| --- | --- | --- | --- |
| CN1C2CCC1C(OC(=O)n1c(=O)[nH]c3ccccc31)C2 (configuration not stated) | > 1000 | > 3 |  |
| CN1C2CCC1CC(NC(=O)n1c(=O)[nH]c3ccccc31)C2.Cl (configuration not stated) | > 1000 |  | >3000 |
| CC1CC(OC(=O)n2c(=O)[nH]c3ccccc32)CC(C)N1C (configuration not stated) | > 1000 | > 3 |  |
| CN1C2CCC1CC(OC(=O)n1c(=O)[nH]c3cc(F)ccc31)C2 (configuration not stated) | 26.2 | 0.204 |  |
| CC(=O)c1ccc2[nH]c(=O)n(C(=O)OC3CC4CCC(C3)N4C)c2c1 (configuration not stated) | > 1000 | > 3 |  |
| CN1C2CCC1CC(NC(=O)n1c(=O)[nH]c3ccccc31)C2 (configuration not stated) | 3.75 |  | 1 |
| C[N+]1(C)C2CCC1CC(OC(=O)n1c(=O)[nH]c3ccccc31)C2 (configuration not stated) | 33.6 | 0.0093 |  |
| CN1CCC(NC(=O)n2c(=O)[nH]c3ccccc32)CC1 | 436 | 1.52 |  |
| COc1ccc2[nH]c(=O)n(C(=O)OC3CC4CCC(C3)N4C)c2c1 (configuration not stated) | > 1000 |  |  |
| CN(C(=O)n1c(=O)[nH]c2ccccc21)C1CC2CCCC(C1)N2C (configuration not stated) | > 1000 | > 3 |  |
| O=C(OC1CN2CCC1CC2)n1c(=O)[nH]c2ccccc21 (configuration not stated) | 16.3 | 0.8 |  |
| O=C(NC1CN2CCC1CC2)n1c(=O)[nH]c2ccccc21 (configuration not stated) | 2.07 | 0.0035 |  |
| CN1C2CCC1CC(OC(=O)n1c(=O)[nH]c3ccccc31)C2 (configuration not stated) | 21.4 |  | 17.9 |
| CCn1c(=O)n(C(=O)NC2CC3CCC(C2)N3C)c2ccccc21 (configuration not stated) | 2.3 | 0.0051 |  |
| CN1C2CCC1CC(OC(=O)n1c(=O)[nH]c3cc(C(F)(F)F)ccc31)C2 (configuration not stated) | > 1000 | > 3 |  |
| O=C(OC1CC2CCC(C1)N2Cc1ccccc1)n1c(=O)[nH]c2ccccc21 (configuration not stated) | > 1000 | > 3 |  |
| O=C(NC1CCN2CCCC1C2)n1c(=O)[nH]c2ccccc21 (configuration not stated) | 20.2 | 0.289 |  |
| CN1C2CCCC1CC(NC(=O)n1c(=O)[nH]c3ccccc31)C2.Cl (configuration not stated) | 1.53 |  | 1.1 |
| CN1[C@@H]2CC[C@H]1C[C@@H](OC(=O)c1cc(Cl)cc(Cl)c1)C2 [BEMESETRON] | 24.4 | 0.195 |  |
| O=C(OC1CCNCC1)n1c(=O)[nH]c2ccccc21 | 72.4 | 0.487 |  |
| Cc1cccc2[nH]c(=O)n(C(=O)OC3CC4CCC(C3)N4C)c12 (configuration not stated) | 306 | > 3 |  |

| SMILES | Ki [1] [nM] | ED50 [2, 3] [µmol/kg] | ED50 [2] [nM/kg] |
| --- | --- | --- | --- |
| CCn1c(=O)n(C(=O)OC2CC3CCC(C2)N3C)c2ccccc21 (configuration not stated) | 18 | 0.0097 |  |
| CN1CC2CCC1CC2OC(=O)n1c(=O)[nH]c2ccccc21.O=C(O)CC(O)(CC(=O)O)C(=O)O (configuration not stated) |  |  | 18.9 |
| CN1C2CCCC1CC(NC(=O)n1c(=O)n(C)c3ccccc31)C2 (configuration not stated) | 0.89 | 0.0015 |  |
| CN1CC2CCC1CC2OC(=O)n1c(=O)[nH]c2ccccc21.Cl (configuration not stated) | > 1000 |  | >3000 |
| O=C(OC12CCN(CC1)CC2)n1c(=O)[nH]c2ccccc21 | > 1000 | > 3 |  |
| CN1C2CCC1CC(OC(=O)n1c(=O)[nH]c3cc(Cl)ccc31)C2 (configuration not stated) | > 1000 | > 3 |  |
| CN1C2CCCC1CC(NC(=O)n1c(=O)[nH]c3ccccc31)C2 (configuration not stated) | 130 |  | 905 |
| Cc1cc2[nH]c(=O)n(C(=O)OC3CC4CCC(C3)N4C)c2cc1C (configuration not stated) | > 1000 | > 3 |  |
| Cc1ccc2c(c1)[nH]c(=O)n2C(=O)OC1CC2CCC(C1)N2C (configuration not stated) | > 1000 | > 3 |  |
| COc1ccc2c(c1)[nH]c(=O)n2C(=O)OC1CC2CCC(C1)N2C (configuration not stated) | > 1000 | > 3 |  |
| CN1C2CCC1CC(OC(=O)n1c(=O)n(C)c3ccccc31)C2 (configuration not stated) | 12 | 0.038 |  |
| CN1C2CCC1CC(NC(=O)n1c(=O)n(C)c3ccccc31)C2 (configuration not stated) | 1.7 | 0.0054 |  |
| CCN1C2CCC1CC(OC(=O)n1c(=O)[nH]c3ccccc31)C2 (configuration not stated) | > 1000 | > 3 |  |
| CN1[C@@H]2CC[C@H]1C[C@@H](OC(=O)c1c[nH]c3ccccc13)C2 [TROPISETRON] | 1.71 | 0.0021 |  |
| Cc1cccc2c1[nH]c(=O)n2C(=O)OC1CC2CCC(C1)N2C (configuration not stated) | 7.94 | 0.0301 |  |
| CN1CCC(OC(=O)n2c(=O)[nH]c3ccccc32)CC1 | > 1000 | > 3 |  |
| CN1C2CCCC1CC(OC(=O)n1c(=O)[nH]c3ccccc31)C2.Cl (configuration not stated) | 2.17 |  | 10.8 |
| CN1C2CCCC1CC(OC(=O)n1c(=O)[nH]c3ccccc31)C2.O=C(O)CC(O)(CC(=O)O)C(=O)O (configuration not stated) | > 1000 |  | >3000 |
| CN1C2CCC1CC(OC(=O)n1c(=O)[nH]c3ccccc31)C2.Cl (configuration not stated) | > 1000 |  | 3982 |
| CN1C2CCC1CC(OC(=O)n1c(=O)[nH]c3ccc(F)cc31)C2 (configuration not stated) | 33.9 | 0.062 |  |
| O=C(NC1CC2CCC(C1)N2Cc1ccccc1)n1c(=O)[nH]c2ccccc21 (configuration not stated) | > 1000 | > 3 |  |
